Measured values: ChEMBL document CHEMBL4138298, “Synthesis of Novel Tetrahydroisoquinoline CXCR4 Antagonists with Rigidified Side-Chains” (ACS Med Chem Lett, 2018)

Tests used:
[1] = molecular target: C-X-C chemokine receptor type 4 (Homo sapiens, UniProt P61073); test: Antagonist activity at CXCR4 in human CCRF-CEM cells assessed as inhibition of CXCL12-mediated calcium flux incubated for 25 mins followed by CXCL12 stimulation measured for 90 secs; format: functional, cell-based
[2] = molecular target: T1, Muscarinic acetylcholine receptor M3 (Homo sapiens, UniProt P20309); test: Antagonist activity at mAChR M3 in human CCRF-CEM cells assessed as inhibition of acetylcholine-mediated calcium flux incubated for 25 mins followed by acetylcholine stimulation measured for 90 secs; format: functional, cell-based
Target sequence in this assay (P20309 whole entry): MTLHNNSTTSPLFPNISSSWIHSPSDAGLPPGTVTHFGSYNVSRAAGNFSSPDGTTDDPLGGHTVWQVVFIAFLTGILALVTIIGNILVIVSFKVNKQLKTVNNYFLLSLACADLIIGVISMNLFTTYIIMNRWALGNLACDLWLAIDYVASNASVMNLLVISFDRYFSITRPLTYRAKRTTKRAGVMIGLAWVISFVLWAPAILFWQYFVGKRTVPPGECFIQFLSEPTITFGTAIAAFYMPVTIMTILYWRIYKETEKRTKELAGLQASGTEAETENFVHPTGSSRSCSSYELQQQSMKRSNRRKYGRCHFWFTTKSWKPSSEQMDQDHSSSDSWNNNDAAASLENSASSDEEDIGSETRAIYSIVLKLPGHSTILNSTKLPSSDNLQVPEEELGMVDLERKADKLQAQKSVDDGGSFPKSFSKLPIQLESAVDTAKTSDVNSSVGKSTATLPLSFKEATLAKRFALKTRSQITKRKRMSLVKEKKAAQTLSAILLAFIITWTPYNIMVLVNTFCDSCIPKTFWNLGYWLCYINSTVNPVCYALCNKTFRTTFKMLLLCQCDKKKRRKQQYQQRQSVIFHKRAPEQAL

[3] = Permeability of the compound in pH 7.4 buffer after 4 hrs by PAMPA; format: ADME; details: read-out: permeability
Outline: (§1)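 Parallel artificial membrane permeability assay (PAMPA) for passive transcellular permeability, run at pH 7.4 and at pH 5.5, with permeability reported in nm/s.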

[4] = Permeability of the compound in pH 5.5 buffer after 4 hrs by PAMPA; format: ADME; details: for Papp at 4 h: PAMPA, pH 5.5, read-out: permeability; outline: as §1
Cytochrome P450 2D6 = Cytochrome P450 2D6 (Homo sapiens, UniProt P10635); test: Inhibition of recombinant human CYP2D6 expressed in insect microsomes using AMMC as substrate preincubated for 30 mins followed by NADPH addition measured after 45 mins by fluorescence assay; format: ADME
Cytochrome P450 3A4 = Cytochrome P450 3A4 (Homo sapiens, UniProt P08684); test: Inhibition of CYP3A4 (unknown origin) using BFC as substrate; format: ADME
[5] = Metabolic stability in mouse liver microsomes assessed as parent compound remaining; format: ADME, microsome
[6] = Metabolic stability in rat liver microsomes assessed as parent compound remaining; format: ADME, microsome
[7] = Metabolic stability in human liver microsomes assessed as parent compound remaining; format: ADME, microsome
[8] = molecular target: T1, Muscarinic acetylcholine receptor M3; test: Antagonist activity at mAChR M3 in human CCRF-CEM cells assessed as inhibition of acetylcholine-mediated calcium flux incubated for 25 mins followed by acetylcholine stimulation measured for 90 secs relative to control; format: functional, cell-based; also: test concentration or dose not given here
Target sequence in this assay (P20309 whole entry, looked up): as the sequence (P20309 whole entry) above

Cytochrome P450 2C8 = molecular target: T2, Cytochrome P450 2C8 (Homo sapiens, UniProt P10632); test: Inhibition of CYP2C8 (unknown origin); format: ADME
T2 sequence (P10632 whole entry): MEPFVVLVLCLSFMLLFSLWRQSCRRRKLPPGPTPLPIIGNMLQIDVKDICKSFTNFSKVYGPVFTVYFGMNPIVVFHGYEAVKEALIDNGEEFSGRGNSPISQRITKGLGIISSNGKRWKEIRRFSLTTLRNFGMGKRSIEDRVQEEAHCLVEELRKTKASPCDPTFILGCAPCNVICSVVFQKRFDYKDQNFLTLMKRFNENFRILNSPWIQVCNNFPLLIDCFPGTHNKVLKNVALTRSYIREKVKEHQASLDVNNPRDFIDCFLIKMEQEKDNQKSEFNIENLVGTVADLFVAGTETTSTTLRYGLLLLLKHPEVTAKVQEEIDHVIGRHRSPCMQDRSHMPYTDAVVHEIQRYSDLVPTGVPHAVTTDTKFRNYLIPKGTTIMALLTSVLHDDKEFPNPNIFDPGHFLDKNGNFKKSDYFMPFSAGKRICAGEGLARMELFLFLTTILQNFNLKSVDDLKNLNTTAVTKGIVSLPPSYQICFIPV

Cytochrome P450 2C19 = Cytochrome P450 2C19 (Homo sapiens, UniProt P33261); test: Inhibition of CYP2C19 (unknown origin); format: ADME
Sequence of Cytochrome P450 2C19 (P33261 whole entry): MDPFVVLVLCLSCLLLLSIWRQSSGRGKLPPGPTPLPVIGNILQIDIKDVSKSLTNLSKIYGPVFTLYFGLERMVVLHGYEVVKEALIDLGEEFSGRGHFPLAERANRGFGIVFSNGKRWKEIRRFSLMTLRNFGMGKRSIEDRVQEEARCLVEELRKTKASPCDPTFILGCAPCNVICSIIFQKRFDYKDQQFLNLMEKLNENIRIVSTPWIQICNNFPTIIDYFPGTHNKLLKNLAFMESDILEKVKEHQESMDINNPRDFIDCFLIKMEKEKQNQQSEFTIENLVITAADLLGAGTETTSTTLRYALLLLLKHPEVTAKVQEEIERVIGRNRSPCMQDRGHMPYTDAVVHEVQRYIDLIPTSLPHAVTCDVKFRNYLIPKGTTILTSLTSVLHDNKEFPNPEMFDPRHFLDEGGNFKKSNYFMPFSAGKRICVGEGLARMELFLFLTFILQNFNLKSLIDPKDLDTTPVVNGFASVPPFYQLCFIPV

Sequence of Cytochrome P450 3A4 (P08684 whole entry): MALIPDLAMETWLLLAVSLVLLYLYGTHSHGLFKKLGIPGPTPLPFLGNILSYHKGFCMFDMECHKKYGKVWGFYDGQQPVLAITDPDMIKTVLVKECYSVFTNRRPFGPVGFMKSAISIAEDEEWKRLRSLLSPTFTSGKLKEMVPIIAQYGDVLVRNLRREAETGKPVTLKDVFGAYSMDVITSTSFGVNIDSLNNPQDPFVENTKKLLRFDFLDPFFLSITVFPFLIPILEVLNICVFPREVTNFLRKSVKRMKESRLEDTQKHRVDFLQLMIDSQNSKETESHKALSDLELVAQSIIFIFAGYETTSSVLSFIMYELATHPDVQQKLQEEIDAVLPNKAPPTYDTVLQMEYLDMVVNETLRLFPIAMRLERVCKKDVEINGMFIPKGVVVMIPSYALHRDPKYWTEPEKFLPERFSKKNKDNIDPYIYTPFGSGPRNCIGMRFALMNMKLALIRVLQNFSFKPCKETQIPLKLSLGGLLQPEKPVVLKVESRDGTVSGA
Sequence of Cytochrome P450 2D6 (P10635 whole entry): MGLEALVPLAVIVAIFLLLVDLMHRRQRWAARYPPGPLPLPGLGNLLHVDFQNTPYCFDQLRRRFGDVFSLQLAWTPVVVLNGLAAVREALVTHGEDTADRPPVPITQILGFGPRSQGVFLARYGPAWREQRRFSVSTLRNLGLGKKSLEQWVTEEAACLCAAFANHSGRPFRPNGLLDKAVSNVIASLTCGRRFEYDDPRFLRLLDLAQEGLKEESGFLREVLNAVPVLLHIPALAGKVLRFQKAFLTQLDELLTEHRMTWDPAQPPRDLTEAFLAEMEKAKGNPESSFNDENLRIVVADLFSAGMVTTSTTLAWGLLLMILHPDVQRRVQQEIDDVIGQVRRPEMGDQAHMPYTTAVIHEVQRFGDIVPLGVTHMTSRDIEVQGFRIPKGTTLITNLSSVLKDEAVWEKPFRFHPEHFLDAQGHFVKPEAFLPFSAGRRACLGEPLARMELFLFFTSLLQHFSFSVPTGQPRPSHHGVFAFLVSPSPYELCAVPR
Sequence of C-X-C chemokine receptor type 4 (P61073 whole entry): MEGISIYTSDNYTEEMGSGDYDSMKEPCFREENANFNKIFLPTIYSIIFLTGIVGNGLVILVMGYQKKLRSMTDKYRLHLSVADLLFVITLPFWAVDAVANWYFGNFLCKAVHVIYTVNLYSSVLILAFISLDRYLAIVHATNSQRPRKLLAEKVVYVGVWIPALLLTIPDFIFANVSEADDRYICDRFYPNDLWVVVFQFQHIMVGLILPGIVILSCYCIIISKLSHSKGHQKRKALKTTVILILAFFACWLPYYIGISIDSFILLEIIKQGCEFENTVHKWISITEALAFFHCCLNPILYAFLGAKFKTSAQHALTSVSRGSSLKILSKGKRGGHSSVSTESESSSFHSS

## C/C(CN)=C(\F)CN(C[C@H]1Cc2ccccc2CN1)[C@H]1CCCc2cccnc21
[1]
  IC50: 28 nM
[2]
  IC50: 770 nM
[3]
  Papp at 4 h: 49 ×10⁻⁶ cm/s
[4]
  Papp at 4 h: 5 ×10⁻⁶ cm/s
Cytochrome P450 2D6
  IC50: 59 nM
Cytochrome P450 3A4
  IC50: 15000 nM
[5]
  Stability: 2%
[6]
  Stability: 2%
[7]
  Stability: 100%

## NCC1CC1CN(C[C@H]1Cc2ccccc2CN1)[C@H]1CCCc2cccnc21 (single isomer, unassigned; diastereomer 1) [listing 1 of 2 here]
[8]
  inhibition: 51%

## N[C@H]1CC[C@H](N(C[C@H]2Cc3ccccc3CN2)[C@H]2CCCc3cccnc32)CC1
[1]
  IC50: 34 nM
[2]
  IC50: > 33000 nM
[3]
  Papp at 4 h: 3.7 ×10⁻⁶ cm/s
[4]
  Papp at 4 h: 0.6 ×10⁻⁶ cm/s
Cytochrome P450 2D6
  IC50: 2500 nM
Cytochrome P450 3A4
  IC50: > 20000 nM
[5]
  Stability: 77%
[6]
  Stability: 71%
[7]
  Stability: 95%

## NC[C@H]1CC[C@H](CN(C[C@H]2Cc3ccccc3CN2)[C@H]2CCCc3cccnc32)CC1
[2]
  IC50: 10000 nM
Cytochrome P450 2D6
  IC50: 12000 nM
Cytochrome P450 2C8
  IC50: 4100 nM
Cytochrome P450 2C19
  IC50: 9100 nM
[5]
  Stability: 92%
[6]
  Stability: 86%
[7]
  Stability: 63%

## NC/C=C\CN(C[C@H]1Cc2ccccc2CN1)[C@H]1CCCc2cccnc21
[1]
  IC50: 10 nM
[2]
  IC50: 610 nM
[3]
  Papp at 4 h: 57 ×10⁻⁶ cm/s
[5]
  Stability: 4%
[6]
  Stability: 4%
[7]
  Stability: 100%

## C/C(CN(C[C@H]1Cc2ccccc2CN1)[C@H]1CCCc2cccnc21)=C(/F)CN
[1]
  IC50: 1800 nM
[2]
  IC50: > 17000 nM
[3]
  Papp at 4 h: 70 ×10⁻⁶ cm/s
Cytochrome P450 2D6
  IC50: 110 nM
Cytochrome P450 3A4
  IC50: 1800 nM
Cytochrome P450 2C8
  IC50: 18000 nM
[5]
  Stability: 15%
[6]
  Stability: 61%
[7]
  Stability: 35%

## C/C(=C/CN(C[C@H]1Cc2ccccc2CN1)[C@H]1CCCc2cccnc21)CN
[1]
  IC50: 8.6 nM
[2]
  IC50: 32 nM
[3]
  Papp at 4 h: 1.1 ×10⁻⁶ cm/s
[4]
  Papp at 4 h: 0.4 ×10⁻⁶ cm/s
Cytochrome P450 2D6
  IC50: < 27 nM
Cytochrome P450 3A4
  IC50: > 20000 nM
[5]
  Stability: 2%
[6]
  Stability: 1%
[7]
  Stability: 100%

## NCC1CC1CN(C[C@H]1Cc2ccccc2CN1)[C@H]1CCCc2cccnc21 (single isomer, unassigned; diastereomer 1) [listing 2 of 2 here]
[1]
  IC50: 6.4 nM
[2]
  IC50: > 33000 nM
[3]
  Papp at 4 h: 13 ×10⁻⁶ cm/s
[4]; pampa, pH 5.5, 4 h, 4 h
  permeability: 0.8 ×10⁻⁶ cm/s
Cytochrome P450 2D6
  IC50: 540 nM
[5]
  Stability: 1%
[6]
  Stability: 1%
[7]
  Stability: 100%

## C/C(CN)=C(/F)CN(C[C@H]1Cc2ccccc2CN1)[C@H]1CCCc2cccnc21
[1]
  IC50: 44 nM
[2]
  IC50: 8800 nM
[3]
  Papp at 4 h: 22 ×10⁻⁶ cm/s
Cytochrome P450 2D6
  IC50: 140 nM
Cytochrome P450 3A4
  IC50: 2400 nM
Cytochrome P450 2C19
  IC50: 19000 nM
[5]
  Stability: 61%
[6]
  Stability: 72%
[7]
  Stability: 97%
